Assay results taken from ChEMBL document CHEMBL3120069, “Chemical genetics-based discovery of indole derivatives as HCV NS5B polymerase inhibitors” (Eur J Med Chem, 2014).

What was measured:
Hepatitis C virus [1] = experiment: Antiviral activity against Hepatitis C virus JFH-1 J6 genotype 2a infected in human Huh7.5 cells assessed as time required for reducing viral core level by half at 10 uM by Western blot analysis; assay type: functional, organism-based; conditions: Hepacivirus hominis, subtype 2a JFH1 J6, Huh-7
Outline: (§1)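 J6/JFH1 RNA-transfected Huh7.5 cells on 10 µM compound, lysed at 24, 48, 72 h. HCV core and β-actin probed by Western blot, core intensity normalised to β-actin; T1/2 from the time-response curve.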

Hepatitis C virus [2] = experiment: Antiviral activity against Hepatitis C virus Con1 Bart79I genotype 1b infected in human Huh7.5 cells assessed as inhibition of NS5A S2204I mutant synthesis after 120 hrs by Western blot analysis; assay type: functional, organism-based; conditions: subtype 1b Con1 Bart79I
Outline: (§2)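 Bart79I replicon Huh7.5 cells, 1.5×10⁵/well, treated with DMSO or compound. Dose series for 5 days (120 h), or 10 M for 24, 48, 72 h. Lysed in RIPA with protease inhibitors and protein quantified by Bradford. NS5A and β-actin measured by Western blot, with NS5A normalized to β-actin. EC50 and T1/2 taken from response curves.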

Hepatitis C virus [3] = experiment: Antiviral activity against Hepatitis C virus Con1 Bart79I genotype 1b expressing YFP infected in human Huh7.5 cells assessed as NS5A S2204I mutant synthesis at 10 uM after 72 hrs by FACS analysis (reference value: 52.2%); assay type: functional, Hepacivirus hominis, subtype 1b Con1 Bart79I, Huh-7
Outline: (§3)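 Huh7.5 cells stably carrying Bart79I-YFP subgenomic replicon (G418 selection), treated with DMSO or compound. Dose series over 5 days (120 h), or 10 M with sampling at 24, 48, 72 h. Cells washed, resuspended in PBS, and NS5A-YFP-positive cells counted by FACS. EC50 and T1/2 taken from response curves.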

Hepatitis C virus [4] = experiment: Antiviral activity against Hepatitis C virus JFH-1 J6 genotype 2a infected in human Huh7.5 cells assessed as inhibition of viral RNA replication after 72 hrs by real time qRT-PCR analysis; assay type: functional, organism-based
Hepatitis C virus [5] = experiment: Antiviral activity against Hepatitis C virus JFH-1 J6 genotype 2a infected in human Huh7.5 cells assessed as inhibition of viral RNA replication at 10 uM by real time qRT-PCR analysis; assay type: functional, organism-based; conditions: Hepacivirus hominis, subtype 2a JFH1 J6, Huh-7, TDE = time-dependent effect
Outline: (§4)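 J6/JFH1 RNA-transfected Huh7.5 cells held at 10 µM compound for increasing periods; HCV and host GAPDH RNA measured by real-time qRT-PCR. Triplicates, mean ± SD; T1/2 for halving viral RNA from the time-response curve.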

[6] = Selectivity index, ratio of CC50 for human Huh7.5 cells to EC50 for Hepatitis C virus JFH-1 J6 genotype 2a infected in human Huh7.5 cells; assay type: toxicity, cell-based, Huh-7; conditions: read-out: Ratio CC50/EC50
Hepatitis C virus [7] = experiment: Antiviral activity against Hepatitis C virus Con1 Bart79I genotype 1b expressing YFP infected in human Huh7.5 cells assessed as time required for reducing viral core level by half at 10 uM by FACS analysis; assay type: functional, organism-based; conditions: Hepacivirus hominis, subtype 1b Con1 Bart79I, Huh-7, in the assay text read “viral NS5A-YFP level” for “viral core level”
Outline: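 Huh7.5 cells stably carrying Bart79I-YFP subgenomic replicon (G418 750 mg/ml selection), exposed to compound at 10 µM; cells harvested at 24, 48, 72 h, washed, resuspended in PBS, NS5A-YFP-positive cell percentage read by FACS. T1/2 taken from the time-response curve.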

Hepatitis C virus [8] = experiment: Antiviral activity against Hepatitis C virus Con1 Bart79I genotype 1b expressing YFP infected in human Huh7.5 cells assessed as inhibition of NS5A S2204I mutant synthesis at 10 uM by FACS analysis; assay type: functional, organism-based; conditions: Hepacivirus hominis, subtype 1b Con1 Bart79I, Huh-7, TDE = time-dependent effect; outline: as §3
Hepatitis C virus [9] = experiment: Antiviral activity against Hepatitis C virus JFH-1 J6 genotype 2a infected in human Huh7.5 cells assessed as inhibition of viral core synthesis at 10 uM by Western blot analysis; assay type: functional, organism-based; conditions: Hepacivirus hominis, subtype 2a JFH1 J6, Huh-7, TDE = time-dependent effect; outline: as §1
Hepatitis C virus [10] = experiment: Antiviral activity against Hepatitis C virus Con1 Bart79I genotype 1b expressing YFP infected in human Huh7.5 cells assessed as NS5A S2204I mutant synthesis at 2 uM after 120 hrs by FACS analysis (reference value: 66%); assay type: functional, Hepacivirus hominis, subtype 1b Con1 Bart79I, Huh-7; outline: as §3
[11] = Inhibition of recombinant HCV N-terminal hexahistidine-tagged NS5B Cdelta21 RdRp expressed in Escherichia coli assessed as incorporation of [alpha-32P]-UTP in RNA after 2 hrs by autoradiographic analysis; set-up: species or system Hepacivirus hominis
Outline: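 N-terminal His6-tagged recombinant HCV NS5B from E. coli, primer-dependent elongation with poly(A) template (1 µg) and oligo(U)20 (10 pmol). Buffer: 50 mM Tris-HCl pH 7.5, 50 mM NaCl, 100 mM K glutamate, 2 mM MgCl2, 1 mM DTT, RNase inhibitor, UTP plus [α-³²P]UTP. Increasing compound concentrations; IC50 from dose-response curve.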

Hepatitis C virus [12] = experiment: Antiviral activity against Hepatitis C virus JFH-1 J6 genotype 2a infected in human Huh7.5 cells assessed as time required for reducing viral RNA level by half at 10 uM by real time qRT-PCR analysis; assay type: functional, organism-based; conditions: Hepacivirus hominis, subtype 2a JFH1 J6, Huh-7; outline: as §4
[13] = Cytotoxicity against human Huh7.5 cells assessed as cell viability after 72 hrs by MTT assay; assay type: cell-based, Huh-7
Hepatitis C virus [14] = experiment: Antiviral activity against Hepatitis C virus Con1 Bart79I genotype 1b infected in human Huh7.5 cells assessed as inhibition of NS5A S2204I mutant synthesis at 10 uM by Western blot analysis; assay type: functional, organism-based; conditions: Hepacivirus hominis, subtype 1b Con1 Bart79I, Huh-7, TDE = time-dependent effect; outline: as §2
Hepatitis C virus [15] = experiment: Antiviral activity against Hepatitis C virus Con1 Bart79I genotype 1b expressing YFP infected in human Huh7.5 cells assessed as NS5A S2204I mutant synthesis at 10 uM after 48 hrs by FACS analysis (reference value: 52.2%); assay type: functional, Hepacivirus hominis, subtype 1b Con1 Bart79I, Huh-7; outline: as §3
Hepatitis C virus [16] = experiment: Antiviral activity against Hepatitis C virus Con1 Bart79I genotype 1b expressing YFP infected in human Huh7.5 cells assessed as NS5A S2204I mutant synthesis at 1 uM after 120 hrs by FACS analysis (reference value: 66%); assay type: functional, Hepacivirus hominis, subtype 1b Con1 Bart79I, Huh-7; outline: as §3
Hepatitis C virus [17] = experiment: Antiviral activity against Hepatitis C virus JFH-1 J6 genotype 2a infected in human Huh7.5 cells assessed as time required for reducing viral RNA level by half at 10 uM by luciferase reporter gene assay; assay type: functional, organism-based; conditions: Hepacivirus hominis, subtype 2a JFH1 J6, Huh-7
Outline: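 Rluc-J6/JFH1 RNA-transfected Huh7.5 cells given 10 µM compound; renilla luciferase and cell viability measured at 24, 48, 72 h. T1/2 for halving replication taken from the time-response curve.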

[18] = Ratio of antiviral activity against Hepatitis C virus Con1 Bart79I genotype 1b expressing NS5A S2204I mutant infected in human Huh7.5 cells assessed as time required for reducing viral RNA level by half to antiviral activity against Hepatitis C virus JFH-1 J6 genotype 2a infected in human Huh7.5 cells assessed as time required for reducing viral RNA level by half; assay type: functional, Huh-7
Hepatitis C virus [19] = experiment: Antiviral activity against Hepatitis C virus Con1 Bart79I genotype 1b infected in human Huh7.5 cells assessed as time required for reducing NS5A S2204I mutant level by half at 10 uM by Western blot analysis; assay type: functional, organism-based; conditions: Hepacivirus hominis, subtype 1b Con1 Bart79I, Huh-7; outline: as §2

**Q.** What does the source list for `C/C(=C\c1c[nH]c2ccc(C#N)cc12)C(=O)Nc1ccc(C(C)(C)C)cc1`?
**A.** T1/2 (Hepatitis C virus [1]): 19.6 h; inhibition (Hepatitis C virus [2]; Hepacivirus hominis, Huh-7): Dose-dependent effect; EC50 (Hepatitis C virus [2]; Huh-7, 120 h): 2.5 µM; Activity (Hepatitis C virus [3]): 0.6%; inhibition (Hepatitis C virus [4]; Hepacivirus hominis, subtype 2a JFH1 J6, Huh-7): Dose-dependent effect; EC50 (Hepatitis C virus [4]; subtype 2a JFH1 J6, Huh-7, 72 h): 1.9 µM; inhibition (Hepatitis C virus [5]): tde; selectivity ratio [6]: 56.9; T1/2 (Hepatitis C virus [7]): 31.8 h; inhibition (Hepatitis C virus [8]): tde; inhibition (Hepatitis C virus [9]): tde; Activity (Hepatitis C virus [10]): 4.2%; IC50 [11]: 0.292 µM; T1/2 (Hepatitis C virus [12]): 17.2 h; CC50 at 72 h [13]: 61.8 µM; inhibition (Hepatitis C virus [14]): tde; Activity (Hepatitis C virus [15]): 11.8%; Activity (Hepatitis C virus [16]): 38.4%; T1/2 (Hepatitis C virus [17]): 16.4 h; Ratio [18]: 1.8; T1/2 (Hepatitis C virus [19]): 31.7 h
